Tests used:
[1] = test system: Mycobacterium tuberculosis; test: Inhibition of Bio-A overexpressed in Mycobacterium tuberculosis in presence of anhydrotetracycline after 9 days
Summary of the method: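 BioA-overexpressing or BioA-underexpressing Mtb strains were pregrown in Sauton's with 1 μM biotin, washed twice, and seeded at OD580 0.03 in biotin-free medium with 200 ng/mL anhydrotetracycline to set BioA expression. Compounds were tested at 0.2–50 μM final at 37 °C. OD580 was read after 9 days. MIC is the concentration giving 50% inhibition. Triplicate, two biological replicates.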

[2] = Binding affinity to N-terminally His-tagged Mycobacterium tuberculosis BioA overexpressed in Escherichia coli by ITC method
Summary of the method: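 BioA loaded with PLP by adding 1 mM PLP after size exclusion, then buffer-exchanged into 25 mM HEPES pH 7.5, 50 mM NaCl. Titrated at 25 °C: 10 μM BioA, ligand 100 μM with DMSO matched, 2 μL injections 150 s apart, 750 rpm. First injection discarded; dilution heats corrected; curve fit gives KA, KD = 1/KA. Triplicate, mean ± standard error.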

Structure (SMILES)	MIC50 [1]	Kd [2]	MIC90 [1]
CC(=O)c1ccc(-c2cn(Cc3cccc(Cl)c3)nn2)s1	> 50 µM		
O=C(c1cccc(Cl)c1)N1CCN(c2ccc([N+](=O)[O-])cc2)CC1	20.9 µM		
CC(=O)c1ccc(N2CCN(C(=O)c3cnn(C)c3)CC2)cc1	> 50 µM		
CC(=O)c1ccc(N2CCN(C(=O)c3cccnc3)CC2)cc1	> 50 µM		
O=C1CCc2cc(N3CCN(C(=O)c4ccc5c(c4)OCO5)CC3)ccc21	2.8 µM	74 nM	
N#Cc1ccc(N2CCN(C(=O)c3cccc(Cl)c3)CC2)cc1	45.9 µM		
O=C(c1cccc(Cl)c1)N1CCN(c2ccc(-c3ccccn3)cc2)CC1	> 50 µM		
CC(=O)c1ccc(N2CCN(C(=O)c3cccc(Cl)c3)CC2)s1	7.6 µM	322 nM	
COc1cc(Cl)cc(C(=O)N2CCN(c3ccc(C(C)=O)cc3)CC2)c1	> 50 µM		
CC(=O)c1ccc(N2CCN(C(=O)c3ccc4c(c3)OCCO4)CC2)cc1	> 50 µM		
CC(=O)c1ccc(N2CCN(C(=O)c3ccc4c(c3)OCO4)CC2)cc1	31.1 µM	108 nM	> 50 µM
CC(=O)c1ccc(N2CCN(C(=O)c3cccc(Cl)c3)CC2)cc1	7.5 µM	157 nM	
CC(=O)c1cccc(N2CCN(C(=O)c3cccc(Cl)c3)CC2)c1	> 50 µM		
COc1ccc(-c2ccc(N3CCN(C(=O)c4cccc(Cl)c4)CC3)cc2)nc1	> 50 µM		
CC(=O)c1ccc(N2CCN(C(=O)CC(C)C)CC2)cc1	> 50 µM		
CC(=O)c1ccc(N2CCC(C(=O)c3ccc4c(c3)OCO4)CC2)cc1	> 50 µM		
Cn1nnnc1-c1ccc(N2CCN(C(=O)c3cccc(Cl)c3)CC2)cc1	> 50 µM		
CC(=O)c1ccc(N2CCN(C(=O)c3ccc4c(c3)OCCCO4)CC2)cc1	> 50 µM		

Structure (SMILES)	MIC50 [1]	Kd [2]	MIC90 [1]
CCCCCC(=O)N1CCN(c2ccc(C(C)=O)cc2)CC1	47.6 µM		
C/C(=N\O)c1ccc(N2CCN(C(=O)c3cccc(Cl)c3)CC2)cc1	> 50 µM		
CC(=O)c1ccc(N2CCC(C(=O)c3cccc(Cl)c3)CC2)cc1	9.2 µM		
Cc1noc(-c2ccc(N3CCN(C(=O)c4cccc(Cl)c4)CC3)cc2)n1	> 50 µM		
O=C(c1cccc(Cl)c1)N1CCN(c2ccc3c(c2)COC3)CC1	> 50 µM		
CC(=O)c1ccc(-c2cn(Cc3cccc(Cl)c3)nn2)cc1	> 50 µM		
O=C(c1cccc(Cl)c1)N1CCN(c2ccc(-c3ccno3)cc2)CC1	38.9 µM		
CC(=O)c1ccc(N2CCN(C(=O)c3ccc(Cl)c(Cl)c3)CC2)cc1	17.7 µM		
O=C1CCc2cc(N3CCN(C(=O)c4cccc(Cl)c4)CC3)ccc21	8.1 µM	132 nM	
CC(=O)c1ccc(N2CCN(C(=O)c3cncc(Cl)c3)CC2)cc1	> 50 µM		
O=C1OCc2cc(N3CCN(C(=O)c4cccc(Cl)c4)CC3)ccc21	> 50 µM	685 nM	
CCC(=O)N1CCN(c2ccc(C(C)=O)cc2)CC1	> 50 µM		
COC(=O)c1ccc(N2CCN(C(=O)c3cccc(Cl)c3)CC2)cc1	> 50 µM		
CC(=O)c1ccc(N2CCN(C(=O)c3cscn3)CC2)cc1	> 50 µM		
CCCC(=O)N1CCN(c2ccc(C(C)=O)cc2)CC1	> 50 µM		
CC(=O)c1ccc(N2CCN(C(=O)c3cc(Cl)cc(Cl)c3)CC2)cc1	> 50 µM		
CN1Cc2cc(N3CCN(C(=O)c4cccc(Cl)c4)CC3)ccc2C1=O	> 50 µM	866 nM	

From ChEMBL document CHEMBL4011626, “Structure-Based Optimization of Pyridoxal 5'-Phosphate-Dependent Transaminase Enzyme (BioA) Inhibitors that Target Biotin Biosynthesis in Mycobacterium tuberculosis” (J Med Chem, 2017)
